Data on 4 compounds can be found in ChEMBL document CHEMBL1132793, “Chiral synthesis and pharmacological evaluation of NPS 1407: a potent, stereoselective NMDA receptor antagonist” (Bioorg Med Chem Lett, 2000).

For series [1], the system named is Mus musculus. Nature of the series: Relative anticonvulsant potency in frings mice by intraperitoneal administration expressed as effective dose. Type of series: functional. The settings on record: ip. Summed up:
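Frings audiogenic seizure-susceptible mice of both sexes (18–25 g), in groups of eight, given varying ip doses. At the time of peak effect, each mouse was exposed to a 110 dB (11 kHz) sound for 20 s and observed for 25 s. Absence of hindlimb tonic extension counted as protection. ED50 by probit analysis.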

Series [2] has as its system Mus musculus. Nature of the series: Relative anticonvulsant potency in frings mice by peroral administration expressed as effective dose. The following applies: po. Type of series: functional.
The subject of series [3] is Mus musculus. Nature of the series: Lethality in mice following 30 mg/kg/day ip dose; 4/7. Type of series: ADME, organism-based. The arrangement: route intraperitoneal. The following applies: in vivo.
The subject of series [4] is Mus musculus. The series can be described thus: Lethality in mice following 60 mg/kg/day ip dose; 8/8. Type of series: ADME, organism-based. The arrangement: route intraperitoneal. The following applies: in vivo.
Series [5] in a line: Relative anticonvulsant potency in frings mice by peroral administration expressed as toxic dose. The following applies: mouse, in vivo, po. Type of series: ADME, organism-based.
The target in series [6] is Glutamate NMDA receptor. Nature of the series: The compound was tested in vitro for the displacement of the radioligand (+)-[3H]-MK-801 from synaptic plasma membranes from rat cortex against N-methyl-D-aspartate glutamate receptor. Type of series: cell-free.
The target of series [7] is Glutamate NMDA receptor. Nature of the series: The compound was tested in vitro for the inhibition of N-methyl-D-aspartate glutamate receptor in rat cerebellar granule cells (RCGCs). An outline of the steps:
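Cultured rat cerebellar granule cells; cytosolic calcium rise stimulated by NMDA (50 µM) plus glycine (1 µM). Multiple cumulative concentration–response curves with at least five concentrations per test substance; IC50 by logit analysis.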

pIC50: −log10 of the molar value.

Take `NCCC(c1cccc(F)c1)c1cccc(F)c1`: the ED50 in series [1] amounted to 2.1 mg/kg; in series [2], 9.7 mg/kg.
In the case of `CC(N)CC(c1cccc(F)c1)c1cccc(F)c1` (configuration not stated), the ED50 in series [1] was determined as 4.9 mg/kg; in series [2] it was 5.1 mg/kg. In addition, the Lethality entry in series [3] and in series [4] was “Lethal” each time. The compound further yielded a TD50 in series [5] of 18.3 mg/kg. Besides, the pIC50 in series [6] was 5.98; in series [7], 6.84.
For the compound `C[C@H](N)CC(c1cccc(F)c1)c1cccc(F)c1`, the ED50 in series [1] amounted to 2.7 mg/kg; in series [2] it was 7.3 mg/kg. This compound also came in with a TD50 in series [5] of 18.6 mg/kg. Moreover, the results for the pIC50 in series [6] and in series [7] were 6.12 and 7.05, respectively.
`C[C@@H](N)CC(c1cccc(F)c1)c1cccc(F)c1` showed an ED50 in series [1] of 9.1 mg/kg. Further, the pIC50 in series [6] was 5.35; in series [7], 5.95.

For orientation: ED50 means the dose that gives a 50% effect, or the effect in half of the subjects. A lower ED50 goes with greater potency. As a reminder, the TD50 is the 50% point of the dose-response relation for the toxic effect studied. Low readings indicate greater toxicity, high ones lower toxicity. What is called pIC50 is the negative decadic logarithm of the IC50, by convention in mol/L. Low readings indicate a high IC50, high ones a low IC50.
